PMC7655718 (The Journal of antibiotics, 2020)
Converted amounts (≈) assume the structure as drawn. Like-named read-outs stand apart in the source and are kept apart here.

Assays:
[1] = tested on: S. epidermidis 700296 (Se); assay: MIC, microdilution with resazurin; assay type: cell-based; details: Staphylococcus epidermidis, read-out: MIC Se
How it was run: (§1)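 Compounds dissolved in DMSO at 2 mg/mL. Overnight blood-agar colonies were suspended in PBS to 0.5 McFarland, then diluted in Mueller Hinton broth to about 1x10^6 cfu/mL with resazurin (1:1000 of 0.1% w/v stock). Twofold DMSO dilutions were added 1:40, giving 50 to 0.4 μg/mL at 2.5% DMSO. Incubation was 35 °C for 16-20 h. Blue/non-turbid wells counted as inhibited, pink/turbid as grown.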

[2] = tested on: human embryonic kidney cell line (HEK293); assay: Toxicity against HEK293 cell line; assay type: cell-based
[3] = tested on: S. aureus ATCC 700699 (Sa99); assay: MIC, microdilution with resazurin; assay type: cell-based; details: Staphylococcus aureus, ATCC700699, read-out: MIC Sa99
How it was run: as §1

[4] = tested on: S. aureus ATCC 33592 (Sa92); assay: MIC, microdilution with resazurin; assay type: cell-based; details: Staphylococcus aureus, ATCC33592, read-out: MIC Sa92
How it was run: as §1

[5] = tested on: S. aureus BAA-2312 (Sa12); assay: MIC, microdilution with resazurin; assay type: cell-based; details: Staphylococcus aureus, BAA2312, read-out: MIC Sa12
How it was run: as §1

[6] = tested on: A. baumannii ATCC 19606 (type strain, Ab06); assay: MIC and MBC; assay type: cell-based, Acinetobacter baumannii; details: for MIC Ab06: A. baumannii ATCC 19606 (type strain)
How it was run: as §1

[7] = tested on: B. subtilis ATCC 6623 (Bs); assay: MIC, microdilution with resazurin; assay type: cell-based, Bacillus subtilis; details: for MIC: Bacillus subtilis, ATCC6623, read-out: MIC Bs
[8] = tested on: S. aureus ATCC 25923 (Sa23); assay: MIC, microdilution with resazurin; assay type: cell-based; details: Staphylococcus aureus, ATCC25923, read-out: MIC Sa23
How it was run: as §1

[9] = tested on: S. aureus ATCC 33591 (Sa91); assay: MIC, microdilution with resazurin; assay type: cell-based; details: Staphylococcus aureus, ATCC33591, read-out: MIC Sa91
How it was run: as §1

[10] = tested on: S. aureus ATCC 33599 (MRSA); assay: MIC and MBC; assay type: cell-based, Staphylococcus aureus; parameters: MBC as multiple of the MIC: unit not given beside the values; details: for MBC / MIC: Staphylococcus aureus, ATCC33599|MRSA
How it was run: as §1

[11] = tested on: A. baumannii ATCC 747 (Ab47); assay: MIC, microdilution with resazurin; assay type: cell-based, Acinetobacter baumannii; details: for MIC: Acinetobacter baumannii, ATCC747, read-out: MIC Ab47; for MIC Ab47: A. baumannii ATCC 747
How it was run: as §1

[12] = tested on: tested Gram-positive bacterial strains; assay: MIC, text summary over tested Gram-positive strains; assay type: cell-based; details: for MIC: read-out: MIC value as low as
[13] = tested on: A. baumannii ATCC BAA-1605 (Ab05); assay: MIC, microdilution with resazurin; assay type: cell-based, Acinetobacter baumannii
How it was run: as §1

A. baumannii ATCC 19606 = assay: Time kill assay; assay type: cell-based, Acinetobacter baumannii; details: 4xMIC
How it was run: (§2)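 Growth curves by optical density set the log phase. Log-phase bacteria (about 2 h shaking in Mueller Hinton broth II) were diluted in warm broth to about 3x10^6 cfu/mL. They were exposed to compound at 4xMIC (other multiples where indicated), in triplicate, at 35 °C. Colistin (A. baumannii) or vancomycin (S. aureus) and DMSO were included. Samples at 0, 2, 4, 6, 8, 10, 12 and 24 h were counted by drop plate on blood agar (18-24 h, 35 °C). Log cfu/mL was plotted against time.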

[14] = tested on: tested A. baumannii strains; assay: MIC, text summary over A. baumannii strains; assay type: cell-based, Acinetobacter baumannii; details: Acinetobacter baumannii, read-out: MIC value as low as
How it was run: as §1

[15] = tested on: S. aureus ATCC 33599 (MRSA); assay: Time kill assay; assay type: cell-based, Staphylococcus aureus
How it was run: as §2

[16] = tested on: S. aureus ATCC 33599 (MRSA); assay: BacLight membrane permeability assay; assay type: cell-based, Staphylococcus aureus; details: versus positive control vancomycin
[17] = tested on: S. aureus ATCC 25923 biofilm formation; assay: Biofilm inhibition assay; assay type: cell-based, Staphylococcus aureus; details: 2xMIC, MIC and 0.5xMIC concentrations, 24 hours
How it was run: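 Blood-agar culture was suspended in PBS (0.5 McFarland), then diluted 1:100 in yeast extract casamino acid broth (about 1x10^6 cfu/mL). Compound at 2xMIC, MIC and 0.5xMIC was added before biofilm formation, in triplicate, with broth-only and bacteria+DMSO controls. Incubation was 35 °C for 24 h. Wells were PBS-washed, dried, stained with 0.1% crystal violet, solubilised in 33% acetic acid and read at 620 nm. % inhibition = [1−(ODcompound−ODbroth)/(ODdmso−ODbroth)]×100, from mean and SD.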

[18] = tested on: S. aureus ATCC 25923 preformed biofilm; assay: Biofilm destruction assay; assay type: cell-based, Staphylococcus aureus; details: 2xMIC, MIC and 0.5xMIC tested, 24 hours
How it was run: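 Biofilm was first grown in 96-well plates for 24 h at 35 °C and washed with PBS to remove unadhered cells. Fresh yeast extract casamino acid broth was added with compound at 2xMIC, MIC or 0.5xMIC, or DMSO, in triplicate, plus broth-only wells. Incubation was 35 °C for 24 h. Crystal violet was stained, solubilised and read at 620 nm. % destruction = [1−(ODcompound−ODbroth)/(ODdmso−ODbroth)]×100, from triplicate means.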

[19] = Acinetobacter baumannii, ATCC19606, read-out: MIC Ab06

Molecule | MIC [1] | toxicity for HEK293 [2] | MIC [3] | MIC [4] | MIC [5] | MIC [6, 19] | MIC [7] | MIC [8] | MIC [9] | MBC [10] | MIC [10] | MIC [11] | MIC [12] | MIC Ab05 [13] | MIC Ab06 [6] | MIC Ab47 [11] | further results
O=C(O)c1ccc(-n2cc(/C=N/Nc3c(F)c(F)cc(F)c3F)c(-c3ccc4ccccc4c3)n2)cc1 [Compound 23] | > 50 mg/L | selective toxicity for bacterial cells | 1.56 mg/L (≈ 3.09 µM) | 1.56 mg/L (≈ 3.09 µM) | > 50 mg/L | > 50 mg/L | 3.12 mg/L (≈ 6.19 µM) | 3.12 mg/L (≈ 6.19 µM) | > 50 mg/L | 12.5 mg/L (≈ 24.8 µM) | 1.56 mg/L (≈ 3.09 µM) | > 50 mg/L | ≥ 0.78 mg/L | – | – | – | –
colistin [reference compound] | – | – | – | – | – | – | – | – | – | – | – | – | – | 3.125 mg/L | 3.125 mg/L | 1.56 mg/L | MIC ([6]; A. baumannii ATCC 19606, Table 2): 3.125 mg/L; MBC ([6]; A. baumannii ATCC 19606, concentration killing 99.9% or greater): 6.25 mg/L; time to completely kill the starting population (A. baumannii ATCC 19606): ≤ 4 h; time kill effect (A. baumannii ATCC 19606; 24 hours at 35 °C): immediate bactericidal effect
O=C(O)c1ccc(-n2cc(/C=N/Nc3ccccc3F)c(-c3ccc4ccccc4c3)n2)cc1 [Compound 14] | 12.5 mg/L (≈ 27.7 µM) | – | 3.12 mg/L (≈ 6.94 µM) | 1.56 mg/L (≈ 3.46 µM) | 12.5 mg/L (≈ 27.7 µM) | 25 mg/L (≈ 55.5 µM) | 6.25 mg/L (≈ 13.9 µM) | 12.5 mg/L (≈ 27.7 µM) | 12.5 mg/L (≈ 27.7 µM) | – | – | 25 mg/L (≈ 55.5 µM) | ≥ 1.56 mg/L | – | – | – | MIC [14]: ≥ 6.25 mg/L
O=C(O)c1ccc(-n2cc(/C=N/Nc3ccc(Cl)cc3Cl)c(-c3ccc4ccccc4c3)n2)cc1 [Compound 20] | 3.12 mg/L (≈ 6.23 µM) | – | 0.78 mg/L (≈ 1.56 µM) | 0.78 mg/L (≈ 1.56 µM) | 3.12 mg/L (≈ 6.23 µM) | > 50 mg/L | 3.12 mg/L (≈ 6.23 µM) | 3.12 mg/L (≈ 6.23 µM) | 6.25 mg/L (≈ 12.5 µM) | 6.25 mg/L (≈ 12.5 µM) | 0.78 mg/L (≈ 1.56 µM) | > 50 mg/L | – | – | – | – | time kill effect ([15]; 4xMIC, 24 hours at 35 °C): mild bactericidal effect; time kill effect ([15]; 8xMIC): strongly bactericidal; time to kill all bacteria ([15]; 8xMIC): ≤ 4 h; selectivity factor (IC50/MIC) ([2]; HEK293 IC50 over MIC, as high as): ≤ 48.7; membrane disruption activity, PI/SYTO-9 ratio [16]: more potent membrane disruption activity than vancomycin; MBC as multiple of the MIC ([10]; S. aureus ATCC 33599 (MRSA)): 8; antimicrobial activity against the tested strains [12]: enhanced activity against all the tested strains
O=C(O)c1ccc(-n2cc(/C=N/Nc3cccc(Br)c3)c(-c3ccc4ccccc4c3)n2)cc1 [Compound 17] | 6.25 mg/L (≈ 12.2 µM) | – | 1.56 mg/L (≈ 3.05 µM) | 1.56 mg/L (≈ 3.05 µM) | 6.25 mg/L (≈ 12.2 µM) | 12.5 mg/L (≈ 24.4 µM) | 3.12 mg/L (≈ 6.11 µM) | 6.25 mg/L (≈ 12.2 µM) | 6.25 mg/L (≈ 12.2 µM) | – | – | > 50 mg/L | – | did not inhibit the growth | moderately inhibited the growth | did not inhibit the growth | –
O=C(O)c1ccc(-n2cc(/C=N/N(Cc3ccccc3)Cc3ccccc3)c(-c3ccc4ccccc4c3)n2)cc1 [Compound 10] | 3.12 mg/L (≈ 5.82 µM) | did not show any significant toxicity | 1.56 mg/L (≈ 2.91 µM) | 1.56 mg/L (≈ 2.91 µM) | 3.12 mg/L (≈ 5.82 µM) | > 50 mg/L | > 50 mg/L | 3.12 mg/L (≈ 5.82 µM) | 1.56 mg/L (≈ 2.91 µM) | – | – | > 50 mg/L | ≥ 1.56 mg/L | – | – | – | IC50 ([2]; Homo sapiens, HEK293, read-out: IC50 for HEK293 cell line): ~50 mg/L (≈ 93.2 µM); inhibition of biofilm formation [17]: very effective; MIC Bs ([7]; B. subtilis ATCC 6623): no activity; destruction of preformed biofilm [18]: excellent ability to eliminate the preformed biofilms
